Measured values reported in ChEMBL document CHEMBL5303300, “EUbOPEN Chemogenomics Library - Multiplex” (2023).
Values joined by “and” are separate entries in the source; they are usually repeats but may differ in a detail not shown here. Identical values can stand only once.

Experiments:
Assay type in all cases: toxicity, cell-based
[1] = tested on: Fibroblast; experiment: Multiplex assay against human fibroblast; conditions: number of replicates 2
In short: (§1)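 Compound was added to live cells that had been stained at seeding with Hoechst33342, BioTracker Green Microtubule Cytoskeleton Dye, MitoTracker Red and Annexin V Alexa Fluor 680, and imaging followed on a CQ1 microscope at 37°C and 5% CO2. CellPathfinder machine-learning gating divided cells into Hoechst high-intensity objects or normal cells, normal cells into healthy, pyknosed or fragmented nuclei, and pyknosed cells into mitotic or apoptotic. Tubulin, mitochondrial-mass and membrane-permeability phenotypes are per cents of healthy-nucleus cells.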

[2] = tested on: U2OS; experiment: Multiplex assay against U2OS; conditions: human, number of replicates 2; in short: as §1
[3] = tested on: HEK-293T; experiment: Multiplex assay against HEK293T; conditions: human, number of replicates 2; in short: as §1
[4] = 12 h, 1 µM, compound concentration 1 uM
[5] = 12 h, 10 µM, compound concentration 10 uM
[6] = 24 h, 1 µM, compound concentration 1 uM
[7] = 24 h, 10 µM, compound concentration 10 uM
[8] = 48 h, 1 µM, compound concentration 1 uM
[9] = 48 h, 10 µM, compound concentration 10 uM

## CS(=O)(=O)c1ccc(C(=O)Nc2ccc(F)c(COc3ccc(Br)cc3CN3CC[C@H](O)C3)c2)c(Cl)c1.O=CO
[1]; [4]
  Population Apoptotic (%): 42% and 43%
  Population Fragmented Nuclei (%): 7% and 9%
  Population Healthy Nuclei (%): 63% and 67%
  Population Hoechst High Intensity Objects (%): 0%
  Population Normal (%): 100%
  Total Cell Count: 217 and 239
[1]; [5]
  Population Apoptotic (%): 42% and 43%
  Population Fragmented Nuclei (%): 21%
  Population Healthy Nuclei (%): 50% and 52%
  Population Hoechst High Intensity Objects (%): 0%
  Population Normal (%): 100% and 99%
  Total Cell Count: 194 and 258
[1]; [6]
  Population Apoptotic (%): 42% and 57%
  Population Fragmented Nuclei (%): 10% and 14%
  Population Healthy Nuclei (%): 64% and 69%
  Population Hoechst High Intensity Objects (%): 0%
  Population Normal (%): 100% and 99%
  Total Cell Count: 220 and 253
[1]; [7]
  Population Apoptotic (%): 72% and 81%
  Population Fragmented Nuclei (%): 15%
  Population Healthy Nuclei (%): 62% and 52%
  Population Hoechst High Intensity Objects (%): 0%
  Population Normal (%): 100% and 99%
  Total Cell Count: 197 and 255
[1]; [8]
  Population Apoptotic (%): 71% and 78%
  Population Fragmented Nuclei (%): 18% and 14%
  Population Healthy Nuclei (%): 64% and 73%
  Population Hoechst High Intensity Objects (%): 0%
  Population Normal (%): 99%
  Total Cell Count: 244 and 243
[1]; [9]
  Population Apoptotic (%): 88%
  Population Fragmented Nuclei (%): 20% and 15%
  Population Healthy Nuclei (%): 58% and 63%
  Population Hoechst High Intensity Objects (%): 0%
  Population Normal (%): 100% and 98%
  Total Cell Count: 178 and 242
[2]; [4]
  Population Apoptotic (%): 60%
  Population Healthy Nuclei (%): 60% and 82%
  Population Normal (%): 100%
  Population Pyknosed Nuclei (%): 10%
[2]; [5]
  Population Apoptotic (%): 91% and 68%
  Population Healthy Nuclei (%): 41% and 73%
  Population Normal (%): 100% and 98%
  Population Pyknosed Nuclei (%): 22%
[2]; [6]
  Population Apoptotic (%): 77% and 65%
  Population Healthy Nuclei (%): 62% and 84%
  Population Normal (%): 100%
  Population Pyknosed Nuclei (%): 13%
[2]; [7]
  Population Apoptotic (%): 71% and 92%
  Population Healthy Nuclei (%): 61% and 47%
  Population Normal (%): 98% and 100%
[2]; [8]
  Population Apoptotic (%): 100% and 93%
  Population Healthy Nuclei (%): 67% and 88%
  Population Normal (%): 100%
  Population Pyknosed Nuclei (%): 9%
[2]; [9]
  Population Apoptotic (%): 94% and 89%
  Population Healthy Nuclei (%): 23% and 51%
  Population Normal (%): 97% and 100%
  Population Pyknosed Nuclei (%): 41% and 39%
[3]; [4]
  Population Apoptotic (%): 55% and 45%
  Population Healthy Nuclei (%): 81% and 82%
  Population Mitotic Cells (%): 44% and 54%
  Population Normal (%): 94% and 93%
  Total Cell Count: 519 and 629
[3]; [5]
  Population Apoptotic (%): 61% and 58%
  Population Healthy Nuclei (%): 87% and 82%
  Population Normal (%): 91% and 88%
  Total Cell Count: 484 and 427
[3]; [6]
  Population Apoptotic (%): 60% and 47%
  Population Healthy Nuclei (%): 80% and 83%
  Population Mitotic Cells (%): 52%
  Population Normal (%): 92% and 93%
  Total Cell Count: 796 and 885
[3]; [7]
  Population Apoptotic (%): 69% and 68%
  Population Healthy Nuclei (%): 85% and 79%
  Population Mitotic Cells (%): 30%
  Population Normal (%): 90% and 91%
  Total Cell Count: 489 and 456
[3]; [8]
  Population Apoptotic (%): 29% and 26%
  Population Healthy Nuclei (%): 83% and 86%
  Population Mitotic Cells (%): 70% and 73%
  Population Normal (%): 89% and 92%
  Total Cell Count: 1639 and 1757
[3]; [9]
  Population Apoptotic (%): 74% and 55%
  Population Healthy Nuclei (%): 82% and 85%
  Population Mitotic Cells (%): 25% and 44%
  Population Normal (%): 86% and 90%
  Total Cell Count: 548 and 631
